Activity calls are given as the source filed them. The calls are words filed in the database; no cut-off is given here.
How the values were obtained:
[1] = AUC in NMRI mouse at 0.5 mg/kg, po; assay type: ADME, organism-based; parameters: dose 0.5 mg/kg, route oral; settings: plasma
How it was run: (§1)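 Female NMRI mice (n = 5) given a single iv bolus (0.2 mg/kg per compound) or oral gavage (0.5 mg/kg per compound) as a cassette, in DMSO/PEG 200/water. Serial retro-orbital blood was drawn under isoflurane from 3 animals per route at 0.1 (iv), 0.25 (po), 0.5, 1, 2, 4 and 6 h. Plasma was quantified by LC–MS/MS.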

[2] = Antitumor activity against human COLO205-F1756 clone 4 cells harboring APC mutant xenografted in CrTac:NCr-Foxn1nu mouse assessed as reduction in flux normalized to tumor weight at 70 mg/kg, po bid for 9 days relative to control; assay type: functional, COLO 205; parameters: scale not given: the % may be the effect or the level left
How it was run: (§2)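 Female athymic nude mice were implanted sc in the flank with 3 million COLO205-F1756 clone 4 cells. At about 100 mm3, groups of n = 8 were gavaged at 70 mg/kg bid or with vehicle (10% DMSO, 5% Tween 20 in saline). Luminescent flux was imaged after sc D-luciferin 2 and 6 h post final dose, then tumours were excised and weighed. Mann–Whitney U test.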

[3] = Volume of distribution at steady state in NMRI mouse at 0.2 mg/kg, iv; assay type: ADME, organism-based; parameters: dose 0.2 mg/kg, route intravenous; settings: in vivo, read-out: Vdss; how it was run: as §1
[4] = AUC in NMRI mouse at 0.2 mg/kg, iv; assay type: ADME, organism-based; parameters: dose 0.2 mg/kg, route intravenous; settings: plasma; how it was run: as §1
[5] = target: T1, Poly [ADP-ribose] polymerase tankyrase-2 (Homo sapiens, UniProt Q9H2K2); assay: Inhibition of GST-tagged TNKS2 (873 to 1166 aa) (unknown origin) after 90 mins by HTRF assay
T1 sequence (Q9H2K2 whole entry): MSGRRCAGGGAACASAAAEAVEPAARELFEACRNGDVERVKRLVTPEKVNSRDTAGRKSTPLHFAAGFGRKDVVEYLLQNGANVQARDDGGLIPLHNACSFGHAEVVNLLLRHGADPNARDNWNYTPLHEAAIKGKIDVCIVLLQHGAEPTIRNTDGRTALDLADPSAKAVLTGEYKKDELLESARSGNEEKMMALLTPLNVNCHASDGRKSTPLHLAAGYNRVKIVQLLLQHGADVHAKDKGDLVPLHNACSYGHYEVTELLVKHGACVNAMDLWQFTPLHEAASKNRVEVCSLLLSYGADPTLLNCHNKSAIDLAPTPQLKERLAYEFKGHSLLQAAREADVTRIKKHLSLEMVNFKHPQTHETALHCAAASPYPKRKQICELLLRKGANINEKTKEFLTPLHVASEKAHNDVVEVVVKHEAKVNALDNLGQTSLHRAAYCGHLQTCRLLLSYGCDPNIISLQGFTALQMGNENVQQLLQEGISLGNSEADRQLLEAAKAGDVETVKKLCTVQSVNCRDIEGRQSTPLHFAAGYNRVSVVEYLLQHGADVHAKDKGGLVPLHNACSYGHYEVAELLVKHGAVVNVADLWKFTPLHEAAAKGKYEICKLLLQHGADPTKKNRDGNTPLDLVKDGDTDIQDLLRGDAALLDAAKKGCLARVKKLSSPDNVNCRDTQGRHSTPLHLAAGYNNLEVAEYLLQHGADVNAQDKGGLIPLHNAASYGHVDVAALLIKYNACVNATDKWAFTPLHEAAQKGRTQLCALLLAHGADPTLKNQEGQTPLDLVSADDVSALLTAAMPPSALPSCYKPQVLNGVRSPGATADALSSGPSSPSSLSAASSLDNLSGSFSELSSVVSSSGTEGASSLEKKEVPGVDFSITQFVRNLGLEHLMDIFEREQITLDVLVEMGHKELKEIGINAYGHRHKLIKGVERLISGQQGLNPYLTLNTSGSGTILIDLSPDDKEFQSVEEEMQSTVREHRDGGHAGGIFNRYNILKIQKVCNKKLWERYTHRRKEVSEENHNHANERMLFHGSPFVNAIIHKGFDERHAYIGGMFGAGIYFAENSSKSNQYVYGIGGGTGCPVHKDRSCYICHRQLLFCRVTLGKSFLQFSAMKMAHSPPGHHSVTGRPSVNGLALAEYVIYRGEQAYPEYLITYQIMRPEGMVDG

[6] = Antitumor activity against human COLO205-F1756 clone 4 cells harboring APC mutant xenografted in CrTac:NCr-Foxn1nu mouse assessed as reduction in tumor weight at 70 mg/kg, po bid for 9 days relative to control; assay type: functional, COLO 205; parameters: scale not given: the % may be the effect or the level left; how it was run: as §2
[7] = Tmax in NMRI mouse at 0.2 mg/kg, iv; assay type: ADME, organism-based; parameters: dose 0.2 mg/kg, route intravenous; settings: in vivo; how it was run: as §1
[8] = tested on: COLO 205; assay: Effect on TCF1 level in human COLO205-F1756 clone 4 cells harboring APC mutant and TCF/LEF responsive element at 350 nM by immunoblotting; assay type: functional, cell-based
[9] = Clearance in NMRI mouse at 0.2 mg/kg, iv; assay type: ADME, organism-based; parameters: dose 0.2 mg/kg, route intravenous; settings: in vivo; how it was run: as §1
[10] = in vivo; settings: Wistar, rat, iv, 0.2 mg/kg

Cn1cc(-c2ccc(-c3cncc(Cl)c3N3CCC4(CCNC4=O)CC3)cc2)cn1
AUC [1]: 143 ng·h/mL | Activity [2]: 80% | Vd [3]: 1.1 L/kg | AUC [4]: 107 ng·h/mL | IC50 [5]: 15 µM | Activity [6]: 37.5% | Tmax [7]: 6 min | Activity [8]: inactive | clearance [9]: 31 mL/min/kg | half-life [10]: 58.2 min

Source: ChEMBL document CHEMBL3407438, “Discovery of potent, orally bioavailable, small-molecule inhibitors of WNT signaling from a cell-based pathway screen” (J Med Chem, 2015)
